Mdm2 MdmX PPI – disrupts the human Mdm2-MdmX interaction | SaOS-2 split-luciferase Mdm2/MdmX complementation, luminescence | inhibition, % at 8 µM | 3% of 330,000 active;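 active = inhibition of at least 50% at 8 µM in the primary screen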
Target sequence (O15151 whole entry, looked up): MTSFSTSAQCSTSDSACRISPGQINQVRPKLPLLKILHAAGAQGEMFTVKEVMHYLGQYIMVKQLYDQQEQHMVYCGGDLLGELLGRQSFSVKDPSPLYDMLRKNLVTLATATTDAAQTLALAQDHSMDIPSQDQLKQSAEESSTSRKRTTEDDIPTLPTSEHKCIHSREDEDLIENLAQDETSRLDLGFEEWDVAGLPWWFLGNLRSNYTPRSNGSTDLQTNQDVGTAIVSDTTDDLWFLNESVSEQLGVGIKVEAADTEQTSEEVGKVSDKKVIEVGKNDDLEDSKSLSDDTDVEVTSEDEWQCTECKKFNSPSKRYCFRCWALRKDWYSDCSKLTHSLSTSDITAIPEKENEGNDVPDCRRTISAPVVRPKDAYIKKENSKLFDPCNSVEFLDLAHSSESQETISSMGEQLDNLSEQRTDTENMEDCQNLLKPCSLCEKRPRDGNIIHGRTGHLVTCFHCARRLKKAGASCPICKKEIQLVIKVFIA
Target sequence (Q00987 whole entry, looked up): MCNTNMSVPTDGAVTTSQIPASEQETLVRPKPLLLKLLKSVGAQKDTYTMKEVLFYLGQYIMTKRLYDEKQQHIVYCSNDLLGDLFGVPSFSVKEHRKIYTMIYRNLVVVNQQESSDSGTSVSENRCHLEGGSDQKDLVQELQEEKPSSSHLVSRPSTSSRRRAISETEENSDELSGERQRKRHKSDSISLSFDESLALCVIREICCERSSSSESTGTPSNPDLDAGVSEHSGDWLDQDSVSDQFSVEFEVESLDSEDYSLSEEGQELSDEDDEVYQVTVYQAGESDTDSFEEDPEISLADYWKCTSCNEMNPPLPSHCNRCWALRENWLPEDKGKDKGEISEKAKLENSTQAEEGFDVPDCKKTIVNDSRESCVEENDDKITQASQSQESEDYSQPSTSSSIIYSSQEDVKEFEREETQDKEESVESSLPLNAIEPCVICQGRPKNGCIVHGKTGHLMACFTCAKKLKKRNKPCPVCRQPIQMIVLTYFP
CSC inhib – cancer stem cell inhibition; 1.1% of 300,000 active; inhibition, % at 7.5 µM; AID 2717; cancer stem cell-like cells viability, luminescence; in the data active = inhibition above about 75%; tested in HMLE shEcad cells
Beta apoptosis – beta cell apoptosis inhibition; AID 435005; INS-1E cytokine-induced death, ATP luminescence, 48 h; percent of positive-control rescue, neutral wells zero; 0.8% of 300,000 active; protection from apoptosis, % (test concentration not listed);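 active = Every replicate reaches about 75%, or at least half do and their mean reaches it too, limit read from the data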;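 also: 0% = cytokine-treated negative control wells and 100% = positive control rescue; higher means more ATP so stronger rescue from cytokine killing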
UPR CHOP act – apoptotic UPR (CHOP) activation; 0.34% of 330,000 active; activation, % at 10 µM; CHO-CHOP luciferase reporter, luminescence; percent of tunicamycin response over DMSO baseline;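 active = at 10 µM dose, activation of 40% or more, normalized to positive control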;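 also: 100% = tunicamycin at 10 µg/mL and 0% = DMSO alone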
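Evaluation: % reporter activation, DMSO baseline versus tunicamycin full activation; System: CHO-CHOP luciferase reporter cell line; Input: 500 cells/well; Incubation: 6 h compound treatment, 37 °C; Measured by: Steady-Glo luciferase luminescence; Dosing: one dose, 10 µM in 0.5% DMSO; Buffer or medium: F12 medium, 10% FBS; Benchmarks: positive tunicamycin 10 µg/mL, negative DMSO alone.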
T cruzi repl – T. cruzi replication inhibition. T. cruzi beta-gal in NIH3T3, luminescence, 90 h. 1.4% of 300,000 active. inhibition, % (test concentration not listed);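 active = mean inhibition across valid replicates above about 55%, limit read from the data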;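 also: signal also drops with host cell toxicity which is not excluded here; 0% = plate median of DMSO wells and 100% = zero luminescence signal; higher percent means less beta-gal luminescence so fewer parasites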
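Incubation – ≥90 h infection period, 3 h prior cell attachment · System – NIH/3T3 fibroblasts plus reporter T. cruzi · Doses – compound pinned at 50 nL/well, DMSO · Read-out basis – percent inhibition of parasite-derived β-gal signal · Signal – luminescent β-galactosidase signal after 60 min lysis · Also added – 5000 T. cruzi trypomastigotes/well · Medium – Low-serum DMEM with 2% FBS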
XBP1 UPR activ – activators of adaptive arm of unfolded protein response (XBP1) | CHO-XBP1 luciferase reporter, IRE1-XBP1 UPR activation, luminescence; percent of tunicamycin response, DMSO as zero | activation, % at 20 µM | 0.33% of 330,000 active | AID 463104;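 active = versus positive control, 20 µM dose yields 30% or more activation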;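 also: 100% = tunicamycin at 10 µg/mL and 0% = DMSO only wells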
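Material: CHO-XBP1 cells stably carrying IRE1-XBP1-driven luciferase reporter | Medium: F12 with 10% serum | Compound dosing: 20 µM single concentration, DMSO 1% | Incubation: Overnight seeding at 37 °C, 6 h compound treatment at 37 °C | Detection: Steady-Glo luminescence read | Read-out basis: % activation of reporter signal versus tunicamycin and DMSO controls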
Mdm2-MdmX conf – confirmation of human Mdm2/MdmX interaction inhibitors. inhibition, % at 8 µM. shares compounds with Mdm2 MdmX PPI. Mdm2-MdmX binding, luminescent assay. AID 489028. 55% of 10,000 active; in the data active = inhibition above about 40%
Full FLuc ctr – inhibits full-length luciferase, flagging false Mdm2/MdmX hits | shares compounds with Mdm2 MdmX PPI | 77% of 6,200 active | inhibition, % at 8 µM | SaOS-2 full-length luciferase counterscreen, luminescence | AID 504607;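 active = mean inhibition at 8 µM reaching about 37%, which flags the compound as non-specific, limit read from the data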;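 also: p53-null SaOS-2 cells with luciferase driven by a doxycycline-inducible promoter; compound on cells about two nights before reading with doxycycline added after day one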
* = called active by the depositor; ? = inconclusive; · = no result shown. Shown are actives, neighbours in structure and some others; about 5% of the full set was active somewhere.

SMILES	Mdm2 MdmX PPI	CSC inhib	Beta apoptosis	UPR CHOP act	T cruzi repl	XBP1 UPR activ	Mdm2-MdmX conf	Full FLuc ctr
CN(C)CCCNC(=O)C[C@H]1C[C@H](C(=O)N2CCOCC2)[C@@]2(CCC3CCCC3)c3[nH]c4cc(-c5ccco5)ccc4c3CCN2C1=O	95*	·	·	1	·	-2	11	·
CCOCCCNC(=O)c1cc(Nc2ccc(OC)cc2OC)nc2ccccc12	12	0	5	-1	-7	-5	·	·
CCn1c(=O)cc(SCC(=O)N2CCN(c3ccccc3OC)CC2)c2ccccc21	62*	·	-11	-1	9	1	37	·
COc1ccc(NC(=O)c2ccc(COCC(F)(F)F)cc2)cc1OC	-8	2	2	0	-2	-1	·	·
COc1ccccc1NC(=O)C/C(C)=N/NC(=O)c1ccccn1	9	-11	1	1	1	4	·	·
Cc1cccc(-n2ncc3c(=O)[nH]c(SCC(=O)NCCC4=CCCCC4)nc32)c1	90*	·	-3	1	·	3	5	·
c1ccc(Nc2ccccc2Nc2ccccn2)nc1	-6	·	-2	-1	8	0	·	·
Cc1cc([N+](=O)[O-])nn1CCCC(=O)Nc1c(C)n(C)n(-c2ccccc2)c1=O	-5	-10	-5	2	-17	0	·	·
COC(=O)c1ccccc1NC(=O)c1cn(-c2ccc(C)c(C)c2)c(=O)c2ccccc12	32	23	9	2	15	-1	·	·
CC1=NNC(=O)/C1=C\c1cn(-c2ccccc2)nc1-c1ccc(Cl)cc1	100*	102*	107*	-10	48	-6	47*	3
COc1cccc(N2C(=O)Nc3ccc(Br)cc3C2(O)C(=O)NCCCOC(C)C)c1 (stereo not drawn)	-8	-11	-2	2	-7	-3	·	·
CSc1ncc(Cl)c(C(=O)Nc2nnc(SC)s2)n1	12	·	2	3	8	-6	·	·
CCc1ccc(-c2nc(CN3CCC(C(=O)NCc4ccccc4OC)CC3)c(C)o2)cc1	57*	5	13	3	-14	5	25	·
Cc1cc(C(=O)NNC(=O)COc2ccccc2Cl)n[nH]1	-7	·	-9	2	0	-2	·	·
CCN(c1ccccc1)S(=O)(=O)c1ccc(Cl)c(NC(=O)CN2CCCCCC2)c1	69*	?	104*	-2	60*	2	23	·
Cc1cc(NC(=O)C2CC(=O)N(c3ccccc3)C2)no1 (stereo not drawn)	-3	6	7	-1	-7	2	·	·
O=C(Nc1ccc(OCC(F)(F)C(F)F)c(C(F)(F)F)c1)c1ccc(Cl)cc1	92*	?	79*	12	48	2	85*	34
COc1cc(N=c2c([N+](=O)[O-])nn(-c3ccc4c(c3)OCCO4)n2O)cc(OC)c1	59*	-7	6	1	46	1	28	·
CN(C)c1ccc(-c2cc(O)c3ncccc3c2)cc1	92*	115*	88*	25	·	6	84*	50*
CC(C)Cc1nc2oc3c(NCC(C)O)ncnc3c2c2c1CCCC2 (stereo not drawn)	26	-7	0	0	3	0	·	·
O=C(/C=C/c1cccc([N+](=O)[O-])c1)n1cnc2ccccc21	100*	·	·	-4	1	-4	94*	25
Cc1c(CCOC(=O)CC23CC4CC(CC(C)(C4)C2)C3)sc[n+]1CC(=O)c1ccccc1	54*	100*	24	-1	48	-2	14	·
COc1ccccc1/C=N/N1C(=O)C(CC(=O)Nc2ccc([N+](=O)[O-])cc2OC)SC1=Nc1cccc(C)c1C (stereo not drawn)	65*	55	3	1	41	-1	47*	78*
O=C(CN1C(=O)S/C(=C\c2ccc(-c3cc(C(=O)O)ccc3Cl)o2)C1=O)Nc1ccc2c(c1)OCO2	-8	-14	-1	1	·	-2	·	·
CC1CN(C(=O)C(C)OC(=O)c2ccc3ncsc3c2)CC(C)O1 (stereo not drawn)	-2	·	-3	-1	·	-1	·	·
SMILES	Mdm2 MdmX PPI	CSC inhib	Beta apoptosis	UPR CHOP act	T cruzi repl	XBP1 UPR activ	Mdm2-MdmX conf	Full FLuc ctr
CCCCCCCn1c(=N)n(CC(=O)c2ccco2)c2ccccc21	63*	-2	23	1	43	-1	16	·
CCOC(=O)Nc1ccc2c(c1)N(C(=O)CCN(CC)CC)c1ccccc1S2=O (stereo not drawn)	67*	36	·	5	-13	-4	53*	30
COc1ccc(Cn2c(=S)[nH]c3cc(C(=O)NCc4cccnc4)ccc3c2=O)cc1	74*	29	11	3	3	-1	-8	·
Clc1ccc(Cn2ncc3c(N4CCCCC4)ncnc32)cc1	14	-4	0	0	5	3	·	·
O=C(N[C@H]1C/C=C\C[C@H](CC(=O)N(CCO)Cc2ccccc2)C(=O)N[C@H](Cc2c[nH]c3ccccc23)COC1=O)OCC1c2ccccc2-c2ccccc21	15	·	11	1	·	-4	·	·
CC1CN(CC(O)COc2ccc(C(C)C)cc2)CC(C)O1 (stereo not drawn)	14	44	-4	-1	-6	-1	·	·
O=C1c2ccccc2OC2(C=Cc3ccccc3O2)N1Cc1ccccc1 (stereo not drawn)	54*	·	14	1	21	-4	48*	40*
Cc1ccc(-c2nn3c(C)nnc3c3ccccc23)cc1S(=O)(=O)NCc1ccco1	47	3	20	0	18	2	·	·
c1cc2[nH]snc2c2nc(C3CC3)nc12	72*	-10	-6	-1	-9	1	73*	26
N/C(=N\OC(=O)C12CC3CC(CC(C3)C1)C2)c1ccccc1	54*	59	-3	3	17	5	9	·
Cc1cc(C)c2cccc(N)c2n1	-13	2	17	-1	-6	11	·	·
CCOc1ccc2oc(C(=O)N3CCN(c4ccccc4OCC)CC3)c(C)c2c1	15	21	-5	-1	22	-2	·	·
COc1cc(CNCCO)cc(Br)c1OCc1ccccc1Cl	57*	29	7	0	22	3	14	·
COc1ccc(-c2cc3c(=O)n(CC(=O)NCc4ccc(C)cc4)ncn3n2)cc1	95*	13	17	1	-2	3	-8	·
CCOC(=O)C1CCCN(Cc2nc(Cc3ccccc3Cl)no2)C1 (stereo not drawn)	11	4	-7	-2	15	-3	·	·
COC(=O)c1cc(Cl)nc2ccccc12	4	-16	4	-1	-8	0	·	·

High-throughput results (PubChem)
